Measurements published in paper PMC6923801 (Journal of medicinal chemistry, 2019).

Legend:
Type in all cases: cell-based
[1] = biological target: GPR4 (Homo sapiens, UniProt P46093); assay: GloSensor cAMP assay at GPR4; conditions: proton concentration-response with increasing modulator
How it was run: (§1)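 HEK293T cells were transiently transfected with receptor and GloSensor cAMP plasmids, overnight (16–20 h). Cells were plated on poly-L-Lys in DMEM + 1% dFBS for 6–24 h, then loaded with 3.5 mM luciferin (HBSS, 20 mM TAPS, pH 8.40) for 1 h at 37 °C. Drug was applied in Ca/Mg-free HBSS pH buffers (MES 5.60–6.70, HEPES 6.80–8.20, TAPS 8.30–8.60) with 10 μM Ro 20-1724. Luminescence was read at 20–30 min.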

[2] = biological target: human GPR68 (Homo sapiens, UniProt Q15743); assay: GloSensor cAMP assay, proton-mediated Gs-cAMP production at human GPR68; conditions: for Δ: difference of Log(αβ/KB) from that of 1
Sequence of human GPR68 (Q15743 whole entry): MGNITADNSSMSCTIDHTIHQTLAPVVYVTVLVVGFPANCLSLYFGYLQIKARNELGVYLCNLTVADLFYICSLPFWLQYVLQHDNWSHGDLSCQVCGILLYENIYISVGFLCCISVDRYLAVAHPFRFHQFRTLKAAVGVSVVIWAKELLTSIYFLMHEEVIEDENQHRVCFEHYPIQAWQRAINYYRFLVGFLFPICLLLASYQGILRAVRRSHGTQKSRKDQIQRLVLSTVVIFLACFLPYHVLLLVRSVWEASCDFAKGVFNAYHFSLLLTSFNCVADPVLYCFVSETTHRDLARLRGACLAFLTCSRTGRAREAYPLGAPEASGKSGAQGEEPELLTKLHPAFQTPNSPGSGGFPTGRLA
How it was run: as §1

[3] = biological target: GPR65 (Homo sapiens, UniProt Q8IYL9); assay: GloSensor cAMP assay at GPR65; conditions: proton concentration-response with increasing modulator
Sequence of GPR65 (Q8IYL9 whole entry): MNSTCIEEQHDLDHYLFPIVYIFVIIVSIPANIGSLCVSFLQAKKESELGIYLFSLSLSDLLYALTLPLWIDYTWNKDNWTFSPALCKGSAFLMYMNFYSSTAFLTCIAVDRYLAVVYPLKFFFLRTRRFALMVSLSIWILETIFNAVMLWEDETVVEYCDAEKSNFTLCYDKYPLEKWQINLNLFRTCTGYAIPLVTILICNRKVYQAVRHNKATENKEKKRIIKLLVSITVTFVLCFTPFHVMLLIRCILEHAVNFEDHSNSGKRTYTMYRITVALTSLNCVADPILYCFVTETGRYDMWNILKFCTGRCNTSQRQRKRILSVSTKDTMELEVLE
How it was run: as §1

[4] = biological target: mouse GPR68 (Mus musculus, UniProt Q8BFQ3); assay: GloSensor cAMP assay at mouse GPR68
Sequence of mouse GPR68 (Q8BFQ3 whole entry): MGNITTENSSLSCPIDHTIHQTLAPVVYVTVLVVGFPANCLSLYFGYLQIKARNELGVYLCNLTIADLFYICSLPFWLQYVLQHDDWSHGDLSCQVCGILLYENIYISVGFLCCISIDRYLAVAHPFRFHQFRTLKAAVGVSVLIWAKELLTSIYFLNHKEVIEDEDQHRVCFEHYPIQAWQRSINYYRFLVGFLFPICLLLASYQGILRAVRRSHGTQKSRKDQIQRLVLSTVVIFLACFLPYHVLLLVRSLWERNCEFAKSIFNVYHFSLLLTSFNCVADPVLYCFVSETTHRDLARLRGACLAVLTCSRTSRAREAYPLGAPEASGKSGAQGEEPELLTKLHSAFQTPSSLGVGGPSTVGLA
How it was run: as §1

[5] = biological target: A2A receptors (Homo sapiens, UniProt P29274); assay: Functional assay at A2A receptors
Sequence of A2A receptors (P29274 whole entry): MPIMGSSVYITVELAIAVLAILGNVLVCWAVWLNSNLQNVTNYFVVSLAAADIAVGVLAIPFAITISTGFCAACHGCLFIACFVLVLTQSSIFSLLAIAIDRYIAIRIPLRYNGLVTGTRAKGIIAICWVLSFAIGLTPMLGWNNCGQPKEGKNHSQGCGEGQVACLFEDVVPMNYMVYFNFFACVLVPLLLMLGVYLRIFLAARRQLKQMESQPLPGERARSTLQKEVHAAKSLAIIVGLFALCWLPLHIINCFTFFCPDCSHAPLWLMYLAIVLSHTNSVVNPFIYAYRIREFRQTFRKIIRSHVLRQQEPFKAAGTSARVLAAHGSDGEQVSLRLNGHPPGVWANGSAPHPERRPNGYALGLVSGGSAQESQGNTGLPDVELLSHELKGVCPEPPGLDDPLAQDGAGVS

[6] = system: human GPCRome (318 GPCRs); assay: PRESTO-Tango GPCRome off-target agonist screen; conditions: 1 μM
How it was run: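 HTLA cells were plated in DMEM + 2% dFBS overnight, then transfected overnight with receptor Tango constructs (15 ng/well) by in-plate PEI. Test compound was added without medium change and left overnight. Bright-Glo luminescence was read after 20 min at room temperature and expressed as fold of basal, using quadruplicate basal and sample wells. Controls were D2 with 100 nM quinpirole and untransfected cells.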

Sequence of GPR4 (P46093 whole entry): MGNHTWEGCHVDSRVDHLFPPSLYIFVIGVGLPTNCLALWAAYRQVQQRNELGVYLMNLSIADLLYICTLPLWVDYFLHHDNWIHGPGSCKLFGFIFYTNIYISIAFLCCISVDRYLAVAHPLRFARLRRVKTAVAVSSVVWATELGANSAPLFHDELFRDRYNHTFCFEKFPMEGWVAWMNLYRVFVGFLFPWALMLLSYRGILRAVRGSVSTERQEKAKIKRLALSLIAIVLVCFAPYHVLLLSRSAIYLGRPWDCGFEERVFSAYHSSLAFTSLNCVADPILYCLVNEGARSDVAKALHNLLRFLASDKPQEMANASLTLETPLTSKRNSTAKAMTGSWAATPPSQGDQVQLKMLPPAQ

SMILES	Δ ([2]; human GPR68)	Kb [2] [µM]	further results
Nc1nc(NCc2ccc(Cl)cc2)nc(-c2ccccc2CO)n1 [Compound 46, (2-(4-Amino-6-((4-chlorobenzyl)amino)-1,3,5-triazin-2-yl)-phenyl)methanol]	0.80	6.03	Kb [4]: 50.1 µM; Δ ([4]; difference of Log(αβ/KB) at mouse GPR68 from the corresponding values at human GPR68): −0.43; EC50 [5]: 1700 nM; agonist activity at A2A receptors [5]: no agonist activity; off-target agonist activity at human GPCRome [6]: no agonist activity; PAM activity at GPR4 [1]: no effect or weak activity only at high concentrations; fold increased allosteric activity (log(αβ/KB)) compared to 1 ([2]; human GPR68): 6 fold; PAM activity at GPR65 [3]: no effect or weak activity only at high concentrations
Nc1nc(NCc2ccc(Oc3ccccc3)cc2)nc(-c2ccccc2CO)n1 [Compound 59, (2-(4-Amino-6-((4-phenoxybenzyl)amino)-1,3,5-triazin-2-yl)-phenyl)methanol]	0.83	6.46	
Nc1nc(NCCc2ccccc2)nc(-c2ccccc2CO)n1 [Compound 61]	0.31	31.6	
Nc1nc(NCCCc2ccccc2)nc(-c2ccccc2CO)n1 [Compound 62]	0.80	6.03	
Nc1nc(NCCCc2ccc(Oc3ccccc3)cc2)nc(-c2ccccc2CO)n1 [Compound 65, (2-(4-Amino-6-((3-(4-phenoxyphenyl)propyl)amino)-1,3,5-triazin-2-yl)phenyl)methanol]	0.53	21.4	
Nc1nc(NCCCCc2ccc(Oc3ccccc3)cc2)nc(-c2ccccc2CO)n1 [Compound 66, (2-(4-Amino-6-((4-(4-phenoxyphenyl)butyl)amino)-1,3,5-triazin-2-yl)phenyl)methanol]	0.62	15.5	
Nc1nc(NCc2ccc(F)cc2)nc(-c2c(F)cccc2CO)n1 [Compound 68, (2-(4-Amino-6-((4-fluorobenzyl)amino)-1,3,5-triazin-2-yl)-3-fluorophenyl)methanol]	0.24	35.5	
COc1ccccc1CNc1nc(N)nc(-c2c(F)cccc2CO)n1 [Compound 70, (2-(4-Amino-6-((2-methoxybenzyl)amino)-1,3,5-triazin-2-yl)-3-fluorophenyl)methanol]	−0.19	77.6	
Nc1nc(NCCc2ccccc2)nc(-c2c(F)cccc2CO)n1 [Compound 72, (2-(4-Amino-6-(phenethylamino)-1,3,5-triazin-2-yl)-3-fluorophenyl)methanol]	0.82	9.12	
Nc1nc(NCCCc2ccccc2)nc(-c2c(F)cccc2CO)n1 [Compound 73, (2-(4-Amino-6-((3-phenylpropyl)amino)-1,3,5-triazin-2-yl)-3-fluorophenyl)methanol]	0.36	33.9	
Nc1nc(NCCCCc2ccccc2)nc(-c2c(F)cccc2CO)n1 [Compound 74, (2-(4-Amino-6-((4-phenylbutyl)amino)-1,3,5-triazin-2-yl)-3-fluorophenyl)methanol]	0.03	91.2	
Nc1nc(NCCCc2ccc(Oc3ccccc3)cc2)nc(-c2c(F)cccc2CO)n1 [Compound 76, (2-(4-Amino-6-((3-(4-phenoxyphenyl)propyl)amino)-1,3,5-triazin-2-yl)-3-fluorophenyl)methanol]	0.81	11.5	
Nc1nc(NCCCCc2ccccc2)nc(-c2cc(Cl)ccc2CO)n1 [Compound 79, (2-(4-Amino-6-((4-phenylbutyl)amino)-1,3,5-triazin-2-yl)-4-chlorophenyl)methanol]	0.83	10.5	
Nc1nc(NCc2ccc(Oc3ccccc3)cc2)nc(-c2cc(Cl)ccc2CO)n1 [Compound 80, (2-(4-Amino-6-((4-phenoxybenzyl)amino)-1,3,5-triazin-2-yl)-4-chlorophenyl)methanol]	0.47	20	
Nc1nc(NCCc2ccc(Oc3ccccc3)cc2)nc(-c2cc(Cl)ccc2CO)n1 [Compound 81, (2-(4-Amino-6-((4-phenoxyphenethyl)amino)-1,3,5-triazin-2-yl)-4-chlorophenyl)methanol]	0.56	25.7	

Further lines, with some results ahead:

Δ ([2]; human GPR68)	Kb [2] [µM]	SMILES	further results
Inactive		Nc1nc(NCc2ccccc2)nc(-c2cccc(CO)c2)n1 [Compound 20]	PAM activity at GPR4 [1]: do not show PAM activity; Log (α) ([2]; affinity cooperativity, human GPR68, HEK293T, Gs-cAMP, mean ± SEM): Inactive; −Log (KB) ([2]; allosteric binding affinity from functional assay, human GPR68, mean ± SEM): Inactive; Log (αβ/KB) ([2]; allosteric index, human GPR68, mean ± SEM): Inactive; Log (β) ([2]; efficacy cooperativity, human GPR68, HEK293T, Gs-cAMP, mean ± SEM): Inactive; PAM activity at GPR68 ([2]; inactive analogues): do not show PAM activity; PAM activity at GPR65 [3]: do not show PAM activity
0.46	8.51	Nc1nc(NCc2ccc(OC3CC3)cc2)nc(-c2ccccc2CO)n1 [Compound 58, (2-(4-Amino-6-((4-cyclopropoxybenzyl)amino)-1,3,5-triazin-2-yl)phenyl)methanol]	
−0.27	120	Nc1nc(Nc2ccccc2)nc(-c2ccccc2CO)n1 [Compound 60, (2-(4-Amino-6-(phenylamino)-1,3,5-triazin-2-yl)phenyl)-methanol]	
1.04	3.02	Nc1nc(NCCCCc2ccccc2)nc(-c2ccccc2CO)n1 [Compound 63]	Kb [4]: 12.3 µM
0.59	10	Nc1nc(NCCc2ccc(Oc3ccccc3)cc2)nc(-c2ccccc2CO)n1 [Compound 64, (2-(4-Amino-6-((4-phenoxyphenethyl)amino)-1,3,5-triazin-2-yl)-phenyl)methanol]	
	60.3	Nc1nc(NCc2ccccc2F)nc(-c2c(F)cccc2CO)n1 [Compound 67, (2-(4-Amino-6-((2-fluorobenzyl)amino)-1,3,5-triazin-2-yl)-3-fluorophenyl)methanol]	
0.11	36.3	Cc1cccc(CNc2nc(N)nc(-c3c(F)cccc3CO)n2)c1 [Compound 69, (2-(4-Amino-6-((3-methylbenzyl)amino)-1,3,5-triazin-2-yl)-3-fluorophenyl)methanol]	
0.82	8.91	Nc1nc(NCCc2ccc(Oc3ccccc3)cc2)nc(-c2c(F)cccc2CO)n1 [Compound 75, (2-(4-Amino-6-((4-phenoxyphenethyl)amino)-1,3,5-triazin-2-yl)-3-fluorophenyl)methanol]	
